This passage reports Ratio and Activity results from ChEMBL document CHEMBL4818983, “Structure-activity relationship and hypoglycemic activity of tricyclic matrines with advantage of treating diabetic nephropathy” (Eur J Med Chem, 2020).

Active and inactive are the calls of the source. No cut-off for these calls is given here.

Data set [1] relates to HepG2. The data set is described as follows: Increase in glucose consumption in human HepG2 cells assessed as Gx/GDMSO ratio at 5 mM by glucose oxidase assay. The class given is functional. The method, boiled down: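 HepG2 glucose consumption screen. Test compounds at 25 μM, metformin at 5 mM. Activity expressed as ratio of glucose consumption to DMSO-treated cells (Gx/G_DMSO).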

Data set [2] deals with L6. The data set is described as follows: Increase in glucose consumption in rat L6 cells at 20 uM after 24 hrs by glucose oxidase assay. It is filed as functional, cell-based. The method, boiled down:
(§1)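 L6 myotubes treated with DMSO, compound or RGZ (20 μM) at the indicated concentrations for 24 h. Culture supernatants assayed for glucose consumption and lactate release; lysed cells assayed for ATP, normalized to protein. Mean ± SD of 3 independent experiments vs DMSO.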

Data set [3] has as its system Mus musculus. The data set is described as follows: Antidiabetic activity in KK-Ay mouse assessed as reduction in fasting blood glucose level at 5 mg/kg, po for 50 days by glucose oxidase method (reference value: 13.2 +/- 2.06 mM). It is filed as functional. To be noted: time 50 day. The method, boiled down:
(§2)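 Lipogenic-diet KK-Ay mice given 50 or 100 mg/kg compound or 5 mg/kg rosiglitazone orally for 50 days, C57BL/6J as normal controls. Fasting blood glucose, glycosylated haemoglobin, AGE, insulin, HOMA-IR, cholesterol, LDL-c, TG, serum creatinine and BUN determined. Mean ± SD, 8-9 mice per group.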

The subject of data set [4] is Mus musculus. The data set is described as follows: Antidiabetic activity in KK-Ay mouse assessed as effect on glycosylated haemoglobin level at 5 mg/kg, po for 50 days by glucose oxidase method (reference value: 8.74 +/- 1.08%). It is filed as functional. To be noted: time 50 day. The method, boiled down: as §2
Data set [5] relates to Mus musculus. Kind of data set: Antidiabetic activity in KK-Ay mouse assessed as effect on AGE level at 5 mg/kg, […] by ELISA (Rvb 2.85 +/- 0.92 ug/ml). It is filed as functional. Background: In an ELISA, binding on a coated surface is turned into a signal by an enzyme label.
In data set [6] the test system is Mus musculus. Kind of data set: Antidiabetic activity in KK-Ay mouse assessed as effect on insulin level at 5 mg/kg, […] by ELISA (reference value: 226 +/- 15.5 mU/l). It is filed as functional.
In data set [7] the test system is Mus musculus. Kind of data set: Antidiabetic activity in KK-Ay mouse assessed as effect on HOMA-IR level at 5 mg/kg, […] by ELISA (reference value: 137 +/- 18.4). The class given is functional.
The subject of data set [8] is Mus musculus. The data set is described as follows: Antidiabetic activity in KK-Ay mouse assessed as effect on cholesterol level at 5 mg/kg, […] by ELISA (reference value: 7.38 +/- 1.03 mM). The class given is functional.
Data set [9] concerns Mus musculus. The data set is described as follows: Antidiabetic activity in KK-Ay mouse assessed as effect on LDL level at 5 mg/kg, […] by ELISA (reference value: 1.11 +/- 0.24 mM). It is filed as functional.
The test system of data set [10] is Mus musculus. Kind of data set: Antidiabetic activity in KK-Ay mouse assessed as effect on Triglycerides level at 5 mg/kg, po for 24 hrs by ELISA (reference value: 4.01 +/- 1.83 mM). It is filed as functional.
For data set [11], the system named is Mus musculus. The data set is described as follows: Antidiabetic activity in KK-Ay mouse assessed as effect on serum Creatinine level at 5 mg/kg, po for 24 hrs by ELISA (reference value: 124 +/- 35.1 uM). It is filed as functional.
The test system of data set [12] is Mus musculus. The data set is described as follows: Antidiabetic activity in KK-Ay mouse assessed as effect on BUN level at 5 mg/kg, […] by ELISA (reference value: 12.8 +/- 2.97 mM). It is filed as functional.
For data set [13], the system named is Mus musculus. The data set is described as follows: Anti-diabetic activity in overnight fasted diabetic KK-Ay mouse assessed as increase in insulin responsiveness by measuring blood glucose at 5 mg/kg, po measured after 35 days by insulin tolerance test. It is filed as functional, organism-based. Conditions: time 35.0 day. The method, boiled down:
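KK-Ay mice orally treated with 50 or 100 mg/kg compound or 5 mg/kg rosiglitazone, C57BL/6J as normal controls. After 35 days of treatment, oral glucose tolerance test and insulin tolerance test run. Blood glucose plotted against time, AUC calculated. Mean ± SD, 8-9 mice per group.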

Data set [14] can be described thus: Effect on high fat diet-fed KK-Ay mouse model of obesity and diabetes assessed as food intake at 5 mg/kg, po (reference value: 5.67 +/- 0.55 g/day). The class given is ADME, organism-based. Conditions: in vivo. The method, boiled down: (§3)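 KK-Ay mice on lipogenic diet, with C57BL/6J mice as normal controls, dosed orally at 50 or 100 mg/kg (test) or 5 mg/kg (RGZ). Food intake (g/day), water intake (mL/day) and body weight recorded before and after treatment; body weight gain calculated. Mean±SD, 8-9 mice per group.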

Data set [15] in a line: Effect on high fat diet-fed KK-Ay mouse model of obesity and diabetes assessed as water intake at 5 mg/kg, po (reference value: 21.2 +/- 4.17 ml/day). The class given is ADME, organism-based. To be noted: in vivo. The essentials:
as §3

A short description of data set [16]: Effect on high fat diet-fed KK-Ay mouse model of obesity and diabetes assessed as total body weight gain at 5 mg/kg, po (reference value: 43.5 +/- 5.24 g). The class given is ADME, organism-based. Conditions: in vivo. The essentials:
as §3

Data set [17] has as its system Mus musculus. The data set is described as follows: Anti-diabetic activity in high fat diet-fed KK-Ay mouse model of obesity and diabetes assessed reduction in total protein level in urine at 5 mg/kg, po measured after 24 hrs. It is filed as functional, organism-based. The method, boiled down: (§4)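 Before study end, 24-h urine collected from C57BL/6J controls and KK-Ay mice (untreated, oral 50 or 100 mg/kg compound, or 5 mg/kg rosiglitazone). Volume, glucose, total protein and microalbumin measured by kits. Mean ± SD, 8-9 mice per group, vs C57BL/6J or untreated KK-Ay.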

Data set [18] deals with Mus musculus. The data set is described as follows: Anti-diabetic activity in high fat diet-fed KK-Ay mouse model of obesity and diabetes assessed as reduction in microalbumin level in urine at 5 mg/kg, po measured after 24 hrs. The class given is functional, organism-based. The method, boiled down: as §4
The subject of data set [19] is Mus musculus. Kind of data set: Anti-diabetic activity in high fat diet-fed KK-Ay mouse model of obesity and diabetes assessed as improved pathological changes in kidney at 5 mg/kg, po by hematoxylin and eosin staining based histopathological analysis. It is filed as functional, organism-based. The essentials:
(§5)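 Mice sacrificed at study end, with KK-Ay given 50 or 100 mg/kg compound or 5 mg/kg rosiglitazone orally and C57BL/6J as normal controls. Kidney and pancreas sections H&E stained, imaged at 200×, pathological changes scored. Mean ± SD of 8-9 mice per group.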

For data set [20], the system named is Mus musculus. Kind of data set: Anti-diabetic activity in high fat diet-fed KK-Ay mouse model of obesity and diabetes assessed as improved pathological changes in pancreas at 5 mg/kg, po by hematoxylin and eosin staining based histopathological analysis. It is filed as functional, organism-based. The essentials: as §5
Data set [21] relates to HepG2. Kind of data set: Induction of glycolysis in human HepG2 cells assessed as reduction in cellular ATP production at 20 uM measured after 24 hrs. It is filed as functional, cell-based. The method, boiled down: (§6)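 HepG2 cells treated 24 h at the indicated concentrations; RGZ as reference. Supernatants used for glucose consumption and lactate release; lysed cells used for ATP, normalized to protein content. Mean ± SD of 3 or 4 separate experiments; compared with DMSO.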

For data set [22], the system named is HepG2. The data set is described as follows: Increase in glucose consumption in human HepG2 cells at 20 uM measured after 24 hrs. It is filed as functional, cell-based. The essentials: as §6
For data set [23], the system named is L6. The data set is described as follows: Induction of glycolysis in rat L6 cells assessed as reduction in cellular ATP production at 20 uM measured after 24 hrs. The class given is functional, cell-based. The method, boiled down: as §1
Data set [24] concerns L6. The data set is described as follows: Increase in glucose consumption in rat L6 cells at 20 uM measured after 24 hrs. The class given is functional, cell-based. The method, boiled down:
as §1

Data set [25] relates to L6. The data set is described as follows: Induction of glycolysis in rat L6 cells assessed as increase in lactate release at 20 uM measured after 24 hrs.
The subject of data set [26] is HepG2. The data set is described as follows: Induction of glycolysis in human HepG2 cells assessed as increase in lactate release at 20 uM measured after 24 hrs.

Regarding `CN(C)C(=N)NC(=N)N` [METFORMIN], the Ratio with HepG2 [1] is 1.53.
With `CN(CCOc1ccc(CC2SC(=O)NC2=O)cc1)c1ccccn1` (stereo unspecified) [ROSIGLITAZONE], the result in the data set with L6 [2], in the data set on Mus musculus [13], in the data set with Mus musculus [17], in the data set on Mus musculus [18], with Mus musculus [19] and with Mus musculus [20] was Active. Also, the result with HepG2 [21], in the data set with HepG2 [22], with L6 [24], in the data set on L6 [25] and with HepG2 [26] was Active. For the same compound, the Activity with Mus musculus [3] came to 7.66 mM; with Mus musculus [4] it was 6.09%; with Mus musculus [5], 1.27 µg/mL; in the data set on Mus musculus [6], 89.3 mU/L; with Mus musculus [7], 30.4; with Mus musculus [8] it was 8.31 mM. Also, the Activity in the data set on Mus musculus [9] stood at 1.08 mM; in the data set with Mus musculus [10], 1.84 mM; in the data set with Mus musculus [11], 51.6 µM; in the data set with Mus musculus [12], 12 mM; in data set [14] it was 4.58 g/day; in data set [15], 6.1 mL/day. The Activity is 6.82 g in [16] and “Dose-Dependent Effect” in the data set on L6 [23].
